Results published in ChEMBL document CHEMBL1154358, “Xanalteric acids I and II and related phenolic compounds from an endophytic Alternaria sp. isolated from the mangrove plant Sonneratia alba” (J Nat Prod, 2009).
≈ marks a conversion by molar mass, not a printed value. Calls of active or inactive are those of the source.

What was measured:
Pichia kudriavzevii = test: Antifungal activity against multidrug-resistant Candida krusei by broth dilution method; format: functional, organism-based
How it was run: (§1)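 Dilution assay following EUCAST criteria against multidrug-resistant bacterial or fungal strains. Compounds were tested from 250 down to 0.48 μg/mL. MIC was taken as the lowest concentration at which bacterial or fungal growth was inhibited.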

Streptococcus pneumoniae = test: Antibacterial activity against multidrug-resistant Streptococcus pneumoniae by broth dilution method; format: functional; how it was run: as §1
Aspergillus fumigatus = test: Antifungal activity against multidrug-resistant Aspergillus fumigatus by broth dilution method; format: functional, organism-based; how it was run: as §1
Pseudomonas aeruginosa = test: Antibacterial activity against multidrug-resistant Pseudomonas aeruginosa by broth dilution method; format: functional, organism-based; how it was run: as §1
Enterobacter cloacae = test: Antibacterial activity against multidrug-resistant Enterobacter cloacae by broth dilution method; format: functional; how it was run: as §1
Candida albicans = test: Antifungal activity against multidrug-resistant Candida albicans by broth dilution method; format: functional; how it was run: as §1
Acinetobacter baumannii = test: Antibacterial activity against multidrug-resistant Acinetobacter baumannii by broth dilution method; format: functional, organism-based
Aspergillus ficuum = test: Antifungal activity against multidrug-resistant Aspergillus ficuum by broth dilution method; format: functional
Enterococcus faecium = test: Antibacterial activity against multidrug-resistant Enterococcus faecium by broth dilution method; format: functional; how it was run: as §1
Klebsiella pneumoniae = test: Antibacterial activity against multidrug-resistant Klebsiella pneumoniae by broth dilution method; format: functional, organism-based; how it was run: as §1
Escherichia coli = test: Antibacterial activity against multidrug-resistant Escherichia coli by broth dilution method; format: functional, organism-based; how it was run: as §1
Staphylococcus aureus = test: Antibacterial activity against methicillin-resistant Staphylococcus aureus by broth dilution method; format: functional; how it was run: as §1
[1] = Cytotoxicity against mouse L5178Y cells assessed as cell viability at 10 ug/ml after 24 hrs by MTT assay; format: cell-based; settings: read-out: Activity
How it was run: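 Mouse lymphoma L5178Y cells; viability read by MTT tetrazolium microculture assay. Run as three independent experiments, each in triplicate. Medium with 0.1% (v/v) EtOH served as the negative control in every experiment.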

In the case of `COc1cc(O)c(C(=O)O)c(-c2cc(O)c(O)cc2C)c1` [ALTENUSIN], the Activity (Pichia kudriavzevii) was “inactive”, the MIC (Streptococcus pneumoniae) was 31.2 µg/mL (≈ 108 µM) and the Activity (Aspergillus fumigatus) was “inactive”. The Activity (Pseudomonas aeruginosa) was “inactive”, the MIC (Enterobacter cloacae) was 125 µg/mL (≈ 431 µM) and the MIC (Candida albicans) was 125 µg/mL (≈ 431 µM). For the same molecule, the Activity (Acinetobacter baumannii) was “inactive”, the MIC (Aspergillus ficuum) was 62.5 µg/mL and the MIC (Enterococcus faecium) was 62.5 µg/mL (≈ 215 µM). For the same molecule, the Activity (Klebsiella pneumoniae) was “inactive”, the Activity (Escherichia coli) was “inactive” and the MIC (Staphylococcus aureus) was 31.2 µg/mL (≈ 108 µM).
For `O=C1C=Cc2c3c4c(c(O)ccc4c4ccc(O)c1c24)OC(C(=O)O)C3O` (centres undefined) [XANALTERIC ACID I], the Activity (Pichia kudriavzevii) was “inactive”, the Activity (Aspergillus fumigatus) was “inactive” and the Activity (Pseudomonas aeruginosa) was “inactive”. For the same molecule, the Activity (Acinetobacter baumannii) was “inactive”, the Activity (Klebsiella pneumoniae) was “inactive” and the viability at 24 h, 10 ug/ml [1] was 45%. For the same molecule, the Activity (Escherichia coli) was “inactive” and the MIC (Staphylococcus aureus) was 125 µg/mL (≈ 343 µM).
With `COc1cc(O)c2c(c1)C1=C[C@H](O)[C@@H](O)C[C@]1(C)OC2=O` the Activity (Pichia kudriavzevii) was “inactive”, the Activity (Streptococcus pneumoniae) was “inactive” and the Activity (Aspergillus fumigatus) was “inactive”. For the same molecule, the Activity (Pseudomonas aeruginosa) was “inactive”, the Activity (Enterobacter cloacae) was “inactive” and the Activity (Candida albicans) was “inactive”. For the same molecule, the Activity (Acinetobacter baumannii) was “inactive”, the Activity (Aspergillus ficuum) was “inactive” and the Activity (Enterococcus faecium) was “inactive”. The Activity (Klebsiella pneumoniae) was “inactive”, the Activity (Escherichia coli) was “inactive” and the Activity (Staphylococcus aureus) was “inactive”.
For `COc1c(CC(C)O)c2c3c(CC(C)O)c(C(=O)O)oc4c(O)cc5c(c6c(cc(O)c(c1=O)c62)OCO5)c43` (centres undefined), the Activity (Pichia kudriavzevii) was “inactive”, the Activity (Streptococcus pneumoniae) was “inactive” and the Activity (Aspergillus fumigatus) was “inactive”. The Activity (Pseudomonas aeruginosa) was “inactive”, the Activity (Enterobacter cloacae) was “inactive” and the Activity (Candida albicans) was “inactive”. For the same molecule, the Activity (Acinetobacter baumannii) was “inactive”, the Activity (Aspergillus ficuum) was “inactive” and the Activity (Enterococcus faecium) was “inactive”. The Activity (Klebsiella pneumoniae) was “inactive”, the Activity (Escherichia coli) was “inactive” and the Activity (Staphylococcus aureus) was “inactive”.
For `O=C1C[C@@H](O)[C@H]2c3c(ccc(O)c31)-c1ccc(O)c3c1[C@]2(O)C=CC3=O`, the Activity (Pichia kudriavzevii) was “inactive”, the Activity (Streptococcus pneumoniae) was “inactive” and the Activity (Aspergillus fumigatus) was “inactive”. The Activity (Pseudomonas aeruginosa) was “inactive”, the Activity (Enterobacter cloacae) was “inactive” and the Activity (Candida albicans) was “inactive”. For the same molecule, the Activity (Acinetobacter baumannii) was “inactive”, the Activity (Aspergillus ficuum) was “inactive” and the Activity (Enterococcus faecium) was “inactive”. For the same molecule, the Activity (Klebsiella pneumoniae) was “inactive”, the Activity (Escherichia coli) was “inactive” and the Activity (Staphylococcus aureus) was “inactive”.
With `COc1c(CC(C)O)c2c3c(CC(C)O)c(OC)c(=O)c4c(O)cc5c(c6c(cc(O)c(c1=O)c62)OCO5)c43` (centres undefined) the Activity (Pichia kudriavzevii) was “inactive”, the Activity (Streptococcus pneumoniae) was “inactive” and the Activity (Aspergillus fumigatus) was “inactive”. The Activity (Pseudomonas aeruginosa) was “inactive”, the Activity (Enterobacter cloacae) was “inactive” and the Activity (Candida albicans) was “inactive”. The Activity (Acinetobacter baumannii) was “inactive”, the Activity (Aspergillus ficuum) was “inactive” and the Activity (Enterococcus faecium) was “inactive”. For the same molecule, the Activity (Klebsiella pneumoniae) was “inactive”, the Activity (Escherichia coli) was “inactive” and the Activity (Staphylococcus aureus) was “inactive”.
In the case of `O=C1C[C@@H](O)[C@@H]2c3ccc(O)c4c3[C@@H](c3ccc(O)c1c32)[C@H](O)CC4=O`, the Activity (Pichia kudriavzevii) was “inactive”, the Activity (Streptococcus pneumoniae) was “inactive” and the Activity (Aspergillus fumigatus) was “inactive”. The Activity (Pseudomonas aeruginosa) was “inactive”, the Activity (Enterobacter cloacae) was “inactive” and the Activity (Candida albicans) was “inactive”. The Activity (Acinetobacter baumannii) was “inactive”, the Activity (Aspergillus ficuum) was “inactive” and the Activity (Enterococcus faecium) was “inactive”. For the same molecule, the Activity (Klebsiella pneumoniae) was “inactive”, the Activity (Escherichia coli) was “inactive” and the Activity (Staphylococcus aureus) was “inactive”.
In the case of `O=C1C=Cc2c3c4c(c(O)ccc4c4ccc(O)c1c24)OC(O)(C(=O)O)C3` (centres undefined) [XANALTERIC ACID II], the Activity (Pichia kudriavzevii) was “inactive”, the Activity (Aspergillus fumigatus) was “inactive” and the Activity (Pseudomonas aeruginosa) was “inactive”. For the same molecule, the Activity (Acinetobacter baumannii) was “inactive”, the Activity (Klebsiella pneumoniae) was “inactive” and the viability at 24 h, 10 ug/ml [1] was 87.5%. The Activity (Escherichia coli) was “inactive” and the MIC (Staphylococcus aureus) was 250 µg/mL (≈ 686 µM).
In the case of `Cc1cc(O)cc2oc(=O)c3c(O)cc(O)cc3c12`, the MIC (Pichia kudriavzevii) was “inactive”, the Activity (Streptococcus pneumoniae) was “inactive” and the MIC (Aspergillus fumigatus) was “inactive”. For the same molecule, the MIC (Pseudomonas aeruginosa) was “inactive”, the Activity (Enterobacter cloacae) was “inactive” and the Activity (Candida albicans) was “inactive”. The MIC (Acinetobacter baumannii) was “inactive”, the Activity (Aspergillus ficuum) was “inactive” and the Activity (Enterococcus faecium) was “inactive”. The MIC (Klebsiella pneumoniae) was “inactive”, the MIC (Escherichia coli) was “inactive” and the Activity (Staphylococcus aureus) was “inactive”.
For `O=C1C[C@H](O)[C@@H]2c3c(ccc(O)c31)-c1ccc(O)c3c1[C@@]2(O)CCC3=O`, the Activity (Pichia kudriavzevii) was “inactive”, the Activity (Streptococcus pneumoniae) was “inactive” and the Activity (Aspergillus fumigatus) was “inactive”. The Activity (Pseudomonas aeruginosa) was “inactive”, the Activity (Enterobacter cloacae) was “inactive” and the Activity (Candida albicans) was “inactive”. The Activity (Acinetobacter baumannii) was “inactive”, the Activity (Aspergillus ficuum) was “inactive” and the Activity (Enterococcus faecium) was “inactive”. The Activity (Klebsiella pneumoniae) was “inactive”, the Activity (Escherichia coli) was “inactive” and the Activity (Staphylococcus aureus) was “inactive”.
With `COc1cc(O)c2c(c1)C1C[C@H](O)[C@@H](O)C[C@@]1(C)OC2=O` (some centres undefined) the Activity (Pichia kudriavzevii) was “inactive”, the Activity (Streptococcus pneumoniae) was “inactive” and the Activity (Aspergillus fumigatus) was “inactive”. For the same molecule, the Activity (Pseudomonas aeruginosa) was “inactive”, the Activity (Enterobacter cloacae) was “inactive” and the Activity (Candida albicans) was “inactive”. The Activity (Acinetobacter baumannii) was “inactive”, the Activity (Aspergillus ficuum) was “inactive” and the Activity (Enterococcus faecium) was “inactive”. The Activity (Klebsiella pneumoniae) was “inactive”, the Activity (Escherichia coli) was “inactive” and the Activity (Staphylococcus aureus) was “inactive”.
With `COc1cc(O)c(C(=O)O)c(-c2c(C)cc(C(=O)O)oc2=O)c1` [ALTERNARIAN ACID] the Activity (Pichia kudriavzevii) was “inactive”, the Activity (Streptococcus pneumoniae) was “inactive” and the Activity (Aspergillus fumigatus) was “inactive”. The Activity (Pseudomonas aeruginosa) was “inactive”, the Activity (Enterobacter cloacae) was “inactive” and the Activity (Candida albicans) was “inactive”. The Activity (Acinetobacter baumannii) was “inactive”, the Activity (Aspergillus ficuum) was “inactive” and the Activity (Enterococcus faecium) was “inactive”. The Activity (Klebsiella pneumoniae) was “inactive”, the viability at 24 h, 10 ug/ml [1] was 99.2% and the Activity (Escherichia coli) was “inactive”. For the same molecule, the Activity (Staphylococcus aureus) was “inactive”.
In the case of `COc1cc(O)c2c(=O)oc3cc(O)cc(C)c3c2c1`, the Activity (Pichia kudriavzevii) was “inactive”, the Activity (Streptococcus pneumoniae) was “inactive” and the Activity (Aspergillus fumigatus) was “inactive”. For the same molecule, the Activity (Pseudomonas aeruginosa) was “inactive”, the Activity (Enterobacter cloacae) was “inactive” and the Activity (Candida albicans) was “inactive”. For the same molecule, the Activity (Acinetobacter baumannii) was “inactive”, the Activity (Aspergillus ficuum) was “inactive” and the Activity (Enterococcus faecium) was “inactive”. For the same molecule, the Activity (Klebsiella pneumoniae) was “inactive”, the Activity (Escherichia coli) was “inactive” and the Activity (Staphylococcus aureus) was “inactive”.
